NPY2 pot ag: NPY-Y2 potentiators or agonists, primary screen, cell-based. Neuropeptide Y receptor type 2 (Homo sapiens), P49146. cells expressing NPY-Y2, potentiator/agonist read-out. activation, % at 3.6 µM. actives 0.45% (n = 220,000). AID 1359, 2008; in the data active = activation above about 27%;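 also: cells stimulated with NPY near EC25 plus isoproterenol at EC100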
Target sequence (P49146 whole entry, looked up): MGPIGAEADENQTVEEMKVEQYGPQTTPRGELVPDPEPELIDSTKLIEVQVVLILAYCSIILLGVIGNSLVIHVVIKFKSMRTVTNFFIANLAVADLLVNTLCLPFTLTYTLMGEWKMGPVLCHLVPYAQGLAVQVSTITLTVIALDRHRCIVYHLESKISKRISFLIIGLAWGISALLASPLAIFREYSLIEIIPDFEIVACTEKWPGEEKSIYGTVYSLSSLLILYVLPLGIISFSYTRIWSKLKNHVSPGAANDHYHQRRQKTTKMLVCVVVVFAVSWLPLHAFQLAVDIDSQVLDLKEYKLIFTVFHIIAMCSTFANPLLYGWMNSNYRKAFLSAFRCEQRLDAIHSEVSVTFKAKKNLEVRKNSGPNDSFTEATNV
NPY-Y1 PAM-ag: NPY-Y1 receptor potentiators or agonists, primary screen, cell-based. Neuropeptide Y receptor type 1 (Homo sapiens), P25929. NPY-Y1 expressing cells, potentiator/agonist activation. activation, % at 3.6 µM. actives 0.37% (n = 220,000). AID 1304, 2008; in the data active = activation above about 33%, passing the limit was not always enough;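 also: cells stimulated with NPY at EC10 then isoproterenol at EC100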
Target sequence (P25929 whole entry, looked up): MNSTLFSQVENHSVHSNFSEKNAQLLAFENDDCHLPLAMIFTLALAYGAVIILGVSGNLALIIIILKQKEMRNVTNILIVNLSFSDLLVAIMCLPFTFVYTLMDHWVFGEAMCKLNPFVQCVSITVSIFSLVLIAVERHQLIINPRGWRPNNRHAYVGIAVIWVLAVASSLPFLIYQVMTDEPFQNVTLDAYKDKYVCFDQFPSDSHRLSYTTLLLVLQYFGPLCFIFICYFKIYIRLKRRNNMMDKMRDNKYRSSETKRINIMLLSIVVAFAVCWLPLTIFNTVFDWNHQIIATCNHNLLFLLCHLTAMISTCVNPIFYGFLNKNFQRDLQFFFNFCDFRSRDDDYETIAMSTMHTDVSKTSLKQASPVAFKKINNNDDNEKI
NPY Y1 blocker: NPY-Y1 receptor antagonists, primary screen, cell-based. Neuropeptide Y receptor type 1 (Homo sapiens), P25929. HEK293-CNG Y1 cells, membrane potential fluorescence; NPY at EC95, then isoproterenol. inhibition, % at 3.6 µM. actives 1% (n = 200,000). AID 1040, 2008;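 active = inhibition above the campaign mean inhibition of all tested compounds plus 3 SD, cut at about 20% in these data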
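Material: HEK293 cells with Y1 receptor plus CNG channel; times: compound incubation 1 h at room temperature, readout 45 min post-stimulation; signal: fluorescence, membrane potential probe; read-out basis: fluorescence ratio normalized to % inhibition between controls; benchmarks: full-block control isoproterenol-only wells, zero-block control NPY plus isoproterenol wells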
NPY-Y2 antag: NPY-Y2 receptor antagonists, primary screen, cell-based; AID 793, 2007; NPY-Y2 expressing cells, antagonist mode; inhibition, % at 2.7 µM; actives 0.99% (n = 140,000)
NPY-Y1 ant conf: NPY-Y1 receptor antagonists, retest of hits, confirmation, HEK293-CNG cells, membrane potential fluorescence, triplicate; inhibition, % at 3.6 µM; actives 21% (n = 1,200); shares compounds with NPY Y1 blocker; cAMP; NPY challenge against isoproterenol-raised cAMP; in the data active = inhibition above about 20%
NPY-Y2 antag ct: NPY-Y2 receptor antagonists, selectivity check, confirmation, counter-screen for NPY-Y1 antagonist project, HEK293-CNG cells, membrane potential fluorescence, triplicate | shares compounds with NPY Y1 blocker | antagonism; cells given NPY, then isoproterenol | inhibition, % at 3.6 µM | actives 28% (n = 1,200) | AID 1255, 2008
NPY-Y1 confirm: NPY-Y1 potentiators or agonists, confirmation, cell-based; shares compounds with NPY-Y1 PAM-ag; cell-based NPY-Y1 potentiator/agonist assay; activation, % at 3.6 µM; actives 20% (n = 280); in the data active = activation above about 45%;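 also: cells challenged with NPY at its EC10 plus isoproterenol stimulus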
NPY-Y2 counter: NPY-Y2 potentiators or agonists, counter-screen for NPY-Y1 potentiator project, cell-based, fluorescence; shares compounds with NPY-Y1 PAM-ag; HEK293-CNG cells, membrane-potential fluorescence (FLIPR), 1536-well; activation, % at 3.6 µM; actives 20% (n = 280); AID 1649, 2009; in the data active = activation above about 33%
NPY-Y1 agonist: NPY-Y1 direct agonists without NPY, confirmation, counter-screen for NPY-Y1 potentiator project, cell-based, fluorescence | HEK293 Y1-CNGC, membrane potential fluorescence, agonist mode | shares compounds with NPY-Y1 PAM-ag | actives 50% (n = 280) | activation, % at 3.6 µM;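 active = percent activation above the mean of DMSO-only control wells plus 3 SD of those wells, cut at about 18% in these data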;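 also: cells challenged with isoproterenol plus Ro 20-1724 with no NPY in test wells; Y1 agonism lowers isoproterenol-driven cAMP and reduces probe fluorescence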
NPY-Y2 ag: NPY-Y2 direct agonists without NPY, counter-screen for NPY-Y1 potentiator project, cell-based, fluorescence; activation, % at 3.6 µM; actives 67% (n = 280); shares compounds with NPY-Y1 PAM-ag; HEK293 Y2-CNGC, membrane potential fluorescence, agonist mode;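 active = activation above the solvent-only control wells' mean plus 3 SD, cut at about 11% in these data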;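 also: agonism lowers cAMP so well fluorescence drops in active wells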
CNGC counter: CNGC cAMP sensor activity inhibitors, counter-screen for NPY-Y1 potentiator/agonist project, cell-based, HEK293-CNG parental, membrane potential fluorescence, Y1 set; shares compounds with NPY-Y1 PAM-ag; isoproterenol cAMP; inhibition, % at 3.6 µM; actives 42% (n = 280); AID 1704, 2009;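 active = inhibition above the mean of stimulated solvent-only control wells plus 3 SD, cut at about 22% in these data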
NPY-Y2 confirm: NPY-Y2 potentiators or agonists, confirmation, cell-based. shares compounds with NPY2 pot ag. cell-based NPY-Y2 potentiator/agonist assay. activation, % at 3.6 µM. actives 20% (n = 450); in the data active = activation above about 33%
NPY-Y1 counter: NPY-Y1 potentiators or agonists, counter-screen for NPY-Y2 potentiator project, cell-based, fluorescence | shares compounds with NPY2 pot ag | Y1 HEK293-CNG cells, membrane potential fluorescence | activation, % at 3.6 µM | actives 20% (n = 450) | AID 1651, 2009; in the data active = activation above about 45%;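 also: cells stimulated with submaximal NPY then isoproterenol with phosphodiesterase inhibitor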
NPY-Y1 agonist 2: NPY-Y1 direct agonists, selectivity assay for NPY-Y2 potentiator project, cell-based, fluorescence; shares compounds with NPY2 pot ag; HEK293 Y1-CNGC, membrane potential fluorescence, agonism; activation, % at 3.6 µM; actives 37% (n = 450); AID 1702, 2009;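 active = activation above the mean of DMSO-only control wells plus 3 SD, cut at about 18% in these data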;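 also: cells stimulated with 1 µM isoproterenol plus the PDE inhibitor Ro 20-1724; Y1 agonists lower the membrane potential dye signal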
CNGC inh: CNGC cAMP sensor activity inhibitors, counter-screen for NPY-Y2 potentiator project, cell-based, HEK293-CNG parental, membrane potential fluorescence | shares compounds with NPY2 pot ag | isoproterenol cAMP | inhibition, % at 3.6 µM | actives 32% (n = 450) | AID 1703, 2009;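 active = inhibition above the control-well mean plus 3 SD of those wells, cut at about 22% in these data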
Y2 agonist ctr: NPY-Y2 direct agonists, counter-screen for NPY-Y2 potentiator project, cell-based, fluorescence. shares compounds with NPY2 pot ag. HEK293 Y2/CNGC cells, membrane potential fluorescence, agonist mode. activation, % at 3.6 µM. actives 56% (n = 450). AID 1710, 2009;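 active = activation above the mean of solvent-only control wells plus 3 SD, cut at about 10% in these data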;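 also: cells stimulated by isoproterenol with no NPY added so direct agonism is tested; agonism lowers probe fluorescence through less cAMP and CNG channel opening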
Each line names hits and unclear results; the compound was inactive in the other large screens (follow-up assays come after a bar, where shown); ! = repeats disagree. Hits are enriched below; roughly 1.9% of the tested compounds scored in any of these assays. Rule as the data show it, unless noted: active = inhibition above about 17%; inactive = the rest.

CC(C)(C)NCc1cc(Cl)ccc1OCc1ccccc1F	NPY2 pot ag 31.5, NPY Y1 blocker 24.0 (no result: NPY-Y2 antag) | NPY-Y1 ant conf inactive | NPY-Y2 antag ct inactive | NPY-Y2 confirm inactive | NPY-Y1 counter inactive | NPY-Y1 agonist 2 inactive | CNGC inh inactive | Y2 agonist ctr inactive
CC(=O)N(Cc1ccco1)C1(C(=O)NC2CCCCC2)CCCCC1	none
COC(=O)c1c(NC(=O)CSc2nnnn2-c2ccccc2)sc2c1CCC(C(C)(C)C)C2 (centres undefined)	none
COc1ccc(CN2CCC(CO)(CCOc3ccccc3)CC2)c(OC)c1C	NPY Y1 blocker 24.3 (no result: NPY-Y2 antag) | NPY-Y1 ant conf inactive | NPY-Y2 antag ct inactive
C/C(N)=C(/C#N)C(=O)CSc1nc2ccccc2[nH]1	none
O=[N+]([O-])c1ccc(C2=NN(CCO)C(=Nc3ccc(OC(F)(F)F)cc3)SC2)cc1	none (no result: NPY Y1 blocker, NPY-Y2 antag)
COc1ccc(CN2C(=O)c3ccccc3C2C(=O)NC2CCCC(C)C2C)c(OC)c1 (centres undefined)	NPY Y1 blocker 36 (no result: NPY-Y2 antag) | NPY-Y1 ant conf inactive | NPY-Y2 antag ct inactive
COc1ccc(C)cc1N(C(=O)COc1cccc(F)c1)c1nc2ccccc2s1	none
COCCn1c(C(=O)N2CCCC2)cc2c1C[C@H]1CN(C(=O)c3ccccc3)[C@@](Cc3ccc(F)cc3)(C(=O)OC)[C@@H]21	none
CC(NC(=O)Nc1nnc(C(F)(F)F)s1)(C(F)(F)F)C(F)(F)F	NPY2 pot ag 57.6, NPY Y1 blocker 42.5 | NPY-Y1 ant conf 27.3 | NPY-Y2 antag ct inactive | NPY-Y2 confirm inactive | NPY-Y1 counter inactive | NPY-Y1 agonist 2 inactive | CNGC inh inactive | Y2 agonist ctr inactive
COC(=O)c1c(NC(=O)CSc2nnnn2-c2ccccc2)sc2c1CCC(C)C2 (centres undefined)	NPY Y1 blocker 20 | NPY-Y1 ant conf inactive | NPY-Y2 antag ct inactive
Clc1ccc(-c2nn3c(C4COc5ccccc5O4)nnc3s2)cc1 (centres undefined)	NPY Y1 blocker 25 | NPY-Y1 ant conf inactive | NPY-Y2 antag ct inactive
CNc1ccc(/C=C/C(=O)c2cccc3ccccc23)cc1[N+](=O)[O-]	none
N#CC(C#N)=NNc1ccc([N+](=O)[O-])cc1	NPY-Y1 PAM-ag 51 (no result: NPY Y1 blocker, NPY-Y2 antag) | NPY-Y1 confirm inactive | NPY-Y2 counter inactive | NPY-Y1 agonist 37 | NPY-Y2 ag 36 | CNGC counter 32
Cc1ccc(-n2ncc(C(=O)Nc3cc(Cl)cc(Cl)c3)c2C2CCNCC2)cc1C	NPY2 pot ag 50.8, NPY Y1 blocker 33.5 (no result: NPY-Y2 antag) | NPY-Y1 ant conf inactive | NPY-Y2 antag ct inactive | NPY-Y2 confirm 48.3 | NPY-Y1 counter 61.6 | NPY-Y1 agonist 2 inactive | CNGC inh 26.4 | Y2 agonist ctr 31.2
O=C(c1ccc(Cl)cc1)n1c(NCc2ccccc2)n[nH]c1=S	none (no result: NPY-Y2 antag)
CCOC(=O)c1[nH]c(C)c(C(=O)OCC(=O)NC(=O)NC(C)(C)C)c1C	NPY Y1 blocker 21 | NPY-Y1 ant conf inactive | NPY-Y2 antag ct inactive
CCN(Cc1ccccc1)C(=O)COC(=O)c1cc(=O)[nH]c2ccccc12	none (no result: NPY-Y2 antag)
CCOC(=O)N1CCN(C(=O)CSCC(=O)Nc2nc(-c3ccc(-c4ccccc4)cc3)cs2)CC1	NPY2 pot ag 33.5, NPY Y1 blocker 21.1 | NPY-Y1 ant conf inactive | NPY-Y2 antag ct inactive | NPY-Y2 confirm inactive | NPY-Y1 counter inactive | NPY-Y1 agonist 2 inactive | CNGC inh inactive | Y2 agonist ctr inactive
COC(=O)c1ccc(NC(=O)CN2CCN(c3ccccc3C)CC2)cc1	NPY-Y1 PAM-ag 54 | NPY-Y1 confirm inactive | NPY-Y2 counter inactive | NPY-Y1 agonist inactive | NPY-Y2 ag inactive | CNGC counter inactive
COc1ccccc1CNC(=O)C1CCN(Cc2nc(-c3cccc(Cl)c3)oc2C)CC1	none
O=C1CC(/C=C/c2ccncc2)=Nc2ccccc2N1	none (no result: NPY-Y2 antag)
O=C(CCC1CC(=O)Nc2ccccc21)NCc1ccc(F)cc1 (centres undefined)	NPY-Y1 PAM-ag 68 | NPY-Y1 confirm inactive | NPY-Y2 counter inactive | NPY-Y1 agonist inactive | NPY-Y2 ag inactive | CNGC counter inactive

High-throughput results: PubChem, The Scripps Research Institute Molecular Screening Center
